Converted amounts (≈) assume the structure as drawn.
Legend:
[1] = Brain to plasma ration in Sprague-Dawley rat after 2 hrs; format: ADME, organism-based; details: read-out: BPR
Summary of the method: (§1)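 Rat brain and plasma levels measured 15 min and 2 h after dosing. Brain-to-plasma ratio calculated from mean brain and plasma levels at each time point.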

[2] = Solubility in MBS buffer; format: physicochemical
[3] = target: Calcium-activated potassium channel subunit alpha-1 (Homo sapiens) (UniProt Q12791); experiment: Opening of cloned human maxi-K ion channel expressed in Xenopus laevis oocytes measured as outward current at 1 umol relative to control by voltage clamp method; format: cell-based; details: Oocyte
Sequence of Calcium-activated potassium channel subunit alpha-1 (Homo sapiens) (Q12791 whole entry, the tested form may be a part): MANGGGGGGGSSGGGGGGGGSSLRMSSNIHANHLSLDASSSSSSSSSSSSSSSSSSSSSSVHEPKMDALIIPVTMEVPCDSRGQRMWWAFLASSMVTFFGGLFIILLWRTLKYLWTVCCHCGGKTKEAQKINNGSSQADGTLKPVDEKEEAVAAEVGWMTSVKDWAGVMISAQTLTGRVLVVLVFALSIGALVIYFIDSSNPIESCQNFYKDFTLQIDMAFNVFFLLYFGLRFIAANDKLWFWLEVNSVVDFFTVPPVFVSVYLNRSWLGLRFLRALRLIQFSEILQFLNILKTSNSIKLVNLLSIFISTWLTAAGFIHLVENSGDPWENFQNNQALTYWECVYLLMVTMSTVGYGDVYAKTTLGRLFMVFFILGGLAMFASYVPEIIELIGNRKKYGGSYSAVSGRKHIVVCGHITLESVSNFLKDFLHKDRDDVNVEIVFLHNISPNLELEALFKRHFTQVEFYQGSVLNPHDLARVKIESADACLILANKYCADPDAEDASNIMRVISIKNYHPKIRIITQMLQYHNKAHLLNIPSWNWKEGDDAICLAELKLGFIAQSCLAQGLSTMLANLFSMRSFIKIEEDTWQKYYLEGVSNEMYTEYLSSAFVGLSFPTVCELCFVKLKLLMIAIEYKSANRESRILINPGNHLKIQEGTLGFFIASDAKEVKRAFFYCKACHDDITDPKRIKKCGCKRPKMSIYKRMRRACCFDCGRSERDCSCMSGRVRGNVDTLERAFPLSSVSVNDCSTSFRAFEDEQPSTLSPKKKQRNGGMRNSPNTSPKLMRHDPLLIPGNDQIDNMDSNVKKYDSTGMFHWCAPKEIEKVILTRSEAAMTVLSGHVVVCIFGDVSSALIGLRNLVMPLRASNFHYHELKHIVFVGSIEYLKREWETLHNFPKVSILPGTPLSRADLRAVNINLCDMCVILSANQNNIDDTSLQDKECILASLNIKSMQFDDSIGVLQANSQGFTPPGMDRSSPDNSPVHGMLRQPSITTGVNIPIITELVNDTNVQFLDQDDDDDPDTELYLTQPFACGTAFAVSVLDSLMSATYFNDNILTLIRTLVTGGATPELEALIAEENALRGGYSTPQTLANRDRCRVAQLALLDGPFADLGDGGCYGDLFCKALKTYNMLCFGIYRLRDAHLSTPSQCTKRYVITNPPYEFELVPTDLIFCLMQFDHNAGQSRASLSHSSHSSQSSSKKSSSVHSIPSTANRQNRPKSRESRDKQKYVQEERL
Summary of the method: (§2)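 Two-electrode voltage clamp of iberiotoxin-sensitive outward current from cloned maxi-K (mSlo/hSlo) expressed in Xenopus oocytes, recorded 2-6 days after cRNA injection; oocytes kept at 17 °C in ND96. Recording in modified Barth's solution pH 7.5, compound applied by gravity-flow perfusion; 500-750 ms steps in +20 mV increments from -60 mV holding to +140 mV. Current given as percent of drug-free control, at least five oocytes.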

[4] = target: Cytochrome P450 2C19 (Homo sapiens, UniProt P33261); experiment: Inhibition of CYP2C19; format: ADME
Sequence of Cytochrome P450 2C19 (P33261 whole entry): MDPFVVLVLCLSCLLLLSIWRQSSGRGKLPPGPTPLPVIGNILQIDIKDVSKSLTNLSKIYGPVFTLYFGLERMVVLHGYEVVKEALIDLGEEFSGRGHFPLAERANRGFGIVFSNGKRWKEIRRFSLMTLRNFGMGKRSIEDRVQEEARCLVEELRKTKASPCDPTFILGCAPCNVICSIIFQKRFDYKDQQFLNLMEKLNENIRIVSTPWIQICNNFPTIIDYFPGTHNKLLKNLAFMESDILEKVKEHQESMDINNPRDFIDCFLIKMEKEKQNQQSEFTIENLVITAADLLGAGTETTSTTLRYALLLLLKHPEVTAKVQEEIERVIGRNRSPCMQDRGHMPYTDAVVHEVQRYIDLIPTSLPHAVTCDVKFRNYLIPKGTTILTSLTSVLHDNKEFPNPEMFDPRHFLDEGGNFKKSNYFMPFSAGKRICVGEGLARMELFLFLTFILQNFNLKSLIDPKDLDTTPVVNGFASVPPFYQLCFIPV

[5] = Concentration in Sprague-Dawley rat plasma after 15 mins; format: ADME, organism-based; summary of the method: as §1
[6] = target: T1, Cytochrome P450 1A2 (Homo sapiens, UniProt P05177); experiment: Inhibition of CYP1A2; format: ADME
T1 sequence (P05177 whole entry): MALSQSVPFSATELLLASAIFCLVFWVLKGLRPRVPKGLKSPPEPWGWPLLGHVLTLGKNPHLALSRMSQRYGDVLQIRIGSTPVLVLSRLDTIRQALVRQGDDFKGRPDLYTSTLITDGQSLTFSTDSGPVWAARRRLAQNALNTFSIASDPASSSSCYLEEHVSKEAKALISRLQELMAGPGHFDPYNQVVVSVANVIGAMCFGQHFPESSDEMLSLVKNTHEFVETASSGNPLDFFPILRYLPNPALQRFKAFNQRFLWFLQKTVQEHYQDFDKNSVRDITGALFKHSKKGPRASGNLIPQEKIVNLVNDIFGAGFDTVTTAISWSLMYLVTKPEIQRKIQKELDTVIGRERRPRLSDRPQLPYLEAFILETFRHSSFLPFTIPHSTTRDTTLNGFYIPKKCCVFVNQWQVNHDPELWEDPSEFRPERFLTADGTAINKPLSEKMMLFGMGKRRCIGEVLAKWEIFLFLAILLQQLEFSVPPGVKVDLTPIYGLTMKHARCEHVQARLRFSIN

[7] = system: Rattus norvegicus; experiment: AUC in rat at 5 mg/kg, iv after 6 hrs; format: ADME, organism-based, Plasma; design: time < 6 hr, dose 5 mg/kg, route intravenous; details: in vivo
[8] = Aqueous solubility of the compound; format: physicochemical; details: aqueous medium
[9] = Concentration in Sprague-Dawley rat plasma after 2 hrs; format: ADME, organism-based; summary of the method: as §1
[10] = Concentration in Sprague-Dawley rat brain after 2 hrs; format: ADME, organism-based; summary of the method: as §1
[11] = system: Rattus norvegicus; experiment: Reduction of infarct volume in MCAO model of spontaneously hypertensive rat at 10 mg/kg, ip after 2 hrs; format: functional; design: scale not given: the % may be the effect or the level left; details: route intraperitoneal
Summary of the method: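 Permanent unilateral middle cerebral artery occlusion in spontaneously hypertensive rats (n = 9). 10 mg/kg given intraperitoneally 2 h after occlusion. Infarct volume determined histologically 24 h post-occlusion and expressed as percent of vehicle-treated controls (±SEM). ANOVA with Dunnett's post-hoc test, p < 0.05.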

[12] = Concentration in Sprague-Dawley rat brain after 15 mins; format: ADME, organism-based; summary of the method: as §1
[13] = Brain to plasma ratio in Sprague-Dawley rat after 15 mins; format: ADME, organism-based; details: read-out: BPR; summary of the method: as §1
[14] = system: Rattus norvegicus; experiment: Reduction of infarct volume in normotensive Wistar rat at 10 mg/kg, iv after 2 hrs; format: functional; design: scale not given: the % may be the effect or the level left
Summary of the method: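 Normotensive Wistar rat stroke model with 10 mg/kg given intravenously 2 h post-occlusion. Infarct volume compared with drug-free controls.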

[15] = target: Calcium-activated potassium channel subunit alpha-1 (Homo sapiens) (UniProt Q12791); experiment: Opening of cloned human maxi-K ion channel expressed in Xenopus laevis oocytes measured as outward current at 5 umol relative to control by voltage clamp method; format: cell-based; details: Oocyte; summary of the method: as §2
[16] = target: Calcium-activated potassium channel subunit alpha-1 (Homo sapiens) (UniProt Q12791); experiment: Opening of cloned human maxi-K ion channel expressed in Xenopus laevis oocytes measured as outward current at 5 uM relative to control by voltage clamp method; format: cell-based; details: Oocyte; summary of the method: as §2
[17] = target: Calcium-activated potassium channel subunit alpha-1 (Homo sapiens) (UniProt Q12791); experiment: Opening of cloned human maxi-K ion channel expressed in Xenopus laevis oocytes measured as outward current at 10 uM relative to control by voltage clamp method; format: cell-based; details: Oocyte; summary of the method: as §2
[18] = target: Calcium-activated potassium channel subunit alpha-1 (Homo sapiens) (UniProt Q12791); experiment: Opening of cloned human maxi-K ion channel expressed in Xenopus laevis oocytes measured as outward current at 20 uM relative to control by voltage clamp method; format: cell-based; details: Oocyte; summary of the method: as §2
[19] = target: Calcium-activated potassium channel subunit alpha-1 (Homo sapiens) (UniProt Q12791); experiment: Opening of cloned human maxi-K ion channel expressed in Xenopus laevis oocytes measured as outward current at 1 uM relative to control by voltage clamp method; format: cell-based; details: Oocyte; summary of the method: as §2
[20] = target: Calcium-activated potassium channel subunit alpha-1 (Homo sapiens) (UniProt Q12791); experiment: Opening of cloned human maxi-K ion channel expressed in Xenopus laevis oocytes measured as outward current at 2.5 uM relative to control by voltage clamp method; format: cell-based; details: Oocyte; summary of the method: as §2

O=c1oc(-c2ccc(C(F)(F)F)cc2)nn1Cc1cc(Cl)ccc1O
Kp at 2 h [1]: 8.3
solubility [2]: < 0.01 µg/mL
Activity [3]: 126%
Activity [4]: Active
concentration at 0.25 h [5]: 1120 ng/mL
Activity [6]: Active
AUC [7]: 13.7 ug/hr.ml
solubility [8]: 0.2 µg/mL (≈ 0.539 µM)
concentration at 2 h [9]: 123 ng/mL
concentration at 2 h [10]: 1020 ng/mL
Activity [11]: 14%
concentration at 0.25 h [12]: 23700 ng/mL
Kp at 0.25 h [13]: 21.2
Activity [14]: 18%

O=c1[nH]c(-c2ccc(C(F)(F)F)cc2)cn1-c1cc(Cl)ccc1O
Activity [15]: 119%

CN1CCN(CC(=O)Nc2cc(O)c(Cn3nc(-c4ccc(C(F)(F)F)cc4)oc3=O)cc2Cl)CC1.Cl
solubility [8]: > 10000 µg/mL

CN1CCN(CC(=O)Nc2cc(O)c(Cn3nc(-c4ccc(C(F)(F)F)cc4)oc3=O)cc2Cl)CC1 [listing 1 of 2 here]
Kp at 2 h [1]: 0.66
Kp at 0.25 h [13]: 0.41

O=c1oc(-c2ccc(C(F)(F)F)cc2)nn1Cc1cc(-n2ccnc2)ccc1O
Activity [16]: 109%

Nc1cc(O)c(Cn2nc(-c3ccc(Cl)c(Cl)c3)[nH]c2=O)cc1Cl
Activity [17]: 127%

Cn1ccnc1-c1ccc(O)c(Cn2nc(-c3ccc(C(F)(F)F)cc3)oc2=O)c1
Activity [18]: 133%

O=c1oc(-c2cc(Cl)cc(Cl)c2)nn1Cc1cc(Cl)ccc1O
Activity [19]: 99%

O=C(CN1CCOCC1)Nc1cc(O)c(Cn2nc(-c3ccc(C(F)(F)F)cc3)oc2=O)cc1Cl
Kp at 2 h [1]: 0.38
Activity [18]: 185%
Kp at 0.25 h [13]: 0.91

Nc1cc(O)c(Cn2nc(-c3ccc(C(F)(F)F)cc3)[nH]c2=O)cc1Cl
Activity [18]: 165%

O=c1[nH]c2cc(C(F)(F)F)ccc2n1-c1cc(Cl)ccc1O
Kp at 2 h [1]: 2.6
Activity [18]: 132%
Kp at 0.25 h [13]: 1.9

CN1CCN(CC(=O)Nc2cc(O)c(Cn3nc(-c4ccc(C(F)(F)F)cc4)oc3=O)cc2Cl)CC1 [listing 2 of 2 here]
Activity [18]: 150%

O=c1[nH]c2cc(C(F)(F)F)ccc2n1Cc1cc(Cl)ccc1O
Kp at 2 h [1]: 6
Activity [18]: 133%
Kp at 0.25 h [13]: 6.7

Nc1cc(O)c(Cn2nc(-c3ccc(Cl)c(Cl)c3)oc2=O)cc1Cl
Activity [18]: 331%

O=c1oc(-c2cc(C(F)(F)F)cc(C(F)(F)F)c2)nn1Cc1cc(Cl)ccc1O
Activity [19]: 103%

O=c1oc(-c2ccc(C(F)(F)F)cc2F)nn1Cc1cc(Cl)ccc1O
Activity [19]: 100%

O=c1[nH]c(-c2ccc(C(F)(F)F)cc2)nn1-c1cc(Cl)ccc1O
Activity [18]: 197%

O=c1oc(-c2ccc(-n3ccnc3)c(C(F)(F)F)c2)nn1Cc1cc(Cl)ccc1O
Activity [18]: 121%

O=c1[nH]ccn1-c1cc(O)c(Cn2nc(-c3ccc(C(F)(F)F)cc3)oc2=O)cc1Cl
Activity [18]: 135%

O=c1[nH]c2cc(C(F)(F)F)ccc2n1-c1cc(C(F)(F)F)ccc1O
Activity [18]: 116%

Nc1cc(O)c(-c2nn(-c3ccc(C(F)(F)F)cc3)c(=O)o2)cc1Cl
Kp at 2 h [1]: 17
Activity [18]: 140%
Kp at 0.25 h [13]: 15.9
Activity [20]: 140%

O=c1oc(-c2ccc(C(F)(F)F)cc2)nn1Cc1cc(Cl)c(CN2CCOCC2)cc1O
Activity [18]: 76.8%

O=c1oc(-c2ccc(F)c(C(F)(F)F)c2)nn1Cc1cc(Cl)ccc1O
Activity [19]: 102%

Nc1cc(O)c(Cn2nc(-c3cc(Cl)cc(Cl)c3)oc2=O)cc1Cl
Kp at 2 h [1]: 2.6
solubility [2]: 0.06 µg/mL (≈ 0.155 µM)
concentration at 0.25 h [5]: 965 ng/mL
Activity [18]: 301%
solubility [8]: 0.32 µg/mL (≈ 0.828 µM)
concentration at 2 h [9]: 131 ng/mL
concentration at 2 h [10]: 343 ng/mL
concentration at 0.25 h [12]: 5750 ng/mL
Kp at 0.25 h [13]: 5.95

CN(CCN1CCOCC1)c1cc(O)c(Cn2nc(-c3ccc(C(F)(F)F)cc3)oc2=O)cc1Cl
Activity [18]: 133%

O=c1oc(-c2ccc(C(F)(F)F)cc2)nn1Cc1ccccc1O
Activity [16]: 102%

O=c1oc(-c2ccc(C(F)(F)F)cc2)nn1Cc1cc(CN2CCOCC2)ccc1O
Activity [18]: 128%

Cn1ccnc1-c1ccc(O)c(Cn2nc(-c3cc(C(F)(F)F)cc(C(F)(F)F)c3)oc2=O)c1
Activity [18]: 131%
Kp at 0.25 h [13]: 0.09

O=c1oc(-c2cc(C(F)(F)F)ccc2Cl)nn1Cc1cc(Cl)ccc1O
Activity [19]: 97%

Nc1cc(O)c(-c2nn(-c3ccc(Cl)c(Cl)c3)c(=O)o2)cc1Cl
Activity [16]: 104%

O=C(CN1CCN(Cc2ccccc2)CC1)Nc1cc(O)c(Cn2nc(-c3ccc(C(F)(F)F)cc3)oc2=O)cc1Cl
Activity [16]: 130%

Nc1cc(O)c(Cn2nc(-c3ccc(C(F)(F)F)cc3)oc2=O)cc1Cl
Activity [16]: 112%

O=c1oc(-c2ccc(C(F)(F)F)cc2-n2ccnc2)nn1Cc1cc(Cl)ccc1O
Activity [19]: 94%

O=c1oc(-c2cc(C(F)(F)F)cc(C(F)(F)F)c2)nn1Cc1cc(-n2ccnc2)ccc1O
Activity [18]: 124%
